pIC50: −log10 of the molar value.
Tests used:
[1] = molecular target: T1, Amine oxidase [flavin-containing] A (Homo sapiens, UniProt P21397); assay: Inhibition of human recombinant MAO-A expressed in insect BT1-TN-5B1-4 cells assessed as production of hydrogen peroxide from p-tyramine at 100 uM up to 15 mins by amplex red-based fluorometric assay; conditions: 0.25 h; for inhibition (INH): 100 µM
T1 sequence (P21397 whole entry): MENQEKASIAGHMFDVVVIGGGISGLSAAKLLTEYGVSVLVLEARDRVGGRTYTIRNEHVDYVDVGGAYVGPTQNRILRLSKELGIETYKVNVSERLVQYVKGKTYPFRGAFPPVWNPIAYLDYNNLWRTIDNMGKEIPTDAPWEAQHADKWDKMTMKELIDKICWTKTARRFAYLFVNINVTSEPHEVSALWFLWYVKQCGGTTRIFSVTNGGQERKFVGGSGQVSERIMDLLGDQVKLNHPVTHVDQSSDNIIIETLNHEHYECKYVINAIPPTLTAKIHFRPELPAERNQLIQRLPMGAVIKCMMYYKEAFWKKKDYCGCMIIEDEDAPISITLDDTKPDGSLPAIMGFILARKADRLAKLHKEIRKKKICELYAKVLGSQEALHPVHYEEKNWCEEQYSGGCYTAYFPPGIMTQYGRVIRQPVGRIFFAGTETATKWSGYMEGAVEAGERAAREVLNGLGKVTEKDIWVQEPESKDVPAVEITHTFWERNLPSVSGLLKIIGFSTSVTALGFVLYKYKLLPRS
How it was run: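 Recombinant hMAO-A came from microsomes of baculovirus-infected BTI-TN-5B1-4 insect cells, at 1.1 μg protein. It was preincubated with the test drug in 0.05 M sodium phosphate, pH 7.4, for 15 min at 37 °C. The reaction was started with 200 μM Amplex Red, 1 U/mL HRP and 1 mM p-tyramine (final). H2O2-derived resorufin fluorescence (ex 545, em 590 nm) was read over 15 min. Enzyme-free background was subtracted against vehicle controls. 100 μM was the highest concentration tested.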

[2] = molecular target: T2, Amine oxidase [flavin-containing] B (Homo sapiens, UniProt P27338); assay: Inhibition of human recombinant MAO-B expressed in insect BT1-TN-5B1-4 cells assessed as production of hydrogen peroxide from p-tyramine up to 15 mins by amplex red-based fluorometric assay; assay type: cell-based
T2 sequence (P27338 whole entry): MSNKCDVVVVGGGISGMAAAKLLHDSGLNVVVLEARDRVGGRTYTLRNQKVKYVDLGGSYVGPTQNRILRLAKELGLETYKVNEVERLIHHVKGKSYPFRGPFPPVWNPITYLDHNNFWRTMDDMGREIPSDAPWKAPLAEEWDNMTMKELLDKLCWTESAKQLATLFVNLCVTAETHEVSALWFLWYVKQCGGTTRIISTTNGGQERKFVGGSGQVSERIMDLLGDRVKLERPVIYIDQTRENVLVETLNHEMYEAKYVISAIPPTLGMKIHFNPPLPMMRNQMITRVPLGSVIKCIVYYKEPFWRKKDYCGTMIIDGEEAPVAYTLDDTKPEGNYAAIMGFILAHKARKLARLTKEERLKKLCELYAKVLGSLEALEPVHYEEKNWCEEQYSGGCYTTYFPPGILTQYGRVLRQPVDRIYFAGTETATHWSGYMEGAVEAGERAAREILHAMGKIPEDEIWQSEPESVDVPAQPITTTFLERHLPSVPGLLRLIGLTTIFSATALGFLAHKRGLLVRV

Homo sapiens = organism: Homo sapiens; assay: Selectivity index, ratio of IC50 for human recombinant MAO-A to IC50 for human recombinant MAO-B
[3] = molecular target: T1, Amine oxidase [flavin-containing] A; assay: Inhibition of human recombinant MAO-A expressed in insect BT1-TN-5B1-4 cells assessed as production of hydrogen peroxide from p-tyramine up to 15 mins by amplex red-based fluorometric assay
[4] = molecular target: T2, Amine oxidase [flavin-containing] B; assay: Inhibition of human recombinant MAO-B expressed in insect BT1-TN-5B1-4 cells assessed as production of hydrogen peroxide from p-tyramine at 100 uM up to 15 mins by amplex red-based fluorometric assay; conditions: 0.25 h
How it was run: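 hMAO-B was used as microsomes from BTI-TN-5B1-4 insect cells infected with recombinant baculovirus, at 7.5 μg protein. It was preincubated for 15 min at 37 °C with the test drug in sodium phosphate buffer, 0.05 M, pH 7.4. The reaction was then started with final 200 μM Amplex Red, 1 U/mL horseradish peroxidase and 1 mM p-tyramine. Resorufin fluorescence (545/590 nm) was followed at 37 °C for 15 min, minus the no-enzyme background and relative to vehicle controls. The top concentration was 100 μM.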

Row | SMILES | inhibition at 100 µM [1] | pIC50 [2] | Ratio IC50 (Homo sapiens) | inhibition (INH) [1] | pIC50 [3] | inhibition (INH) [4]
1 | Cc1ccc(-c2cc3cc(C)ccc3oc2=O)cc1 |  |  |  | Not Active |  | 
2 | COc1ccc2oc(=O)c(-c3cccc(C)c3)cc2c1 |  | 7.77 | > 5880 | Not Active |  | 
3 | COc1ccc(-c2cc3cc(C)ccc3oc2=O)cc1OC |  | 8.56 | 9210 |  | 4.60 | 
4 | COc1cc(OC)cc(-c2cc3cc(C)ccc3oc2=O)c1 |  |  | > 11100 | Not Active |  | 
5 | Cc1ccc2oc(=O)c(-c3ccccc3O)cc2c1 |  | 6.92 | 180 |  | 4.67 | 
6 | Cc1ccc2oc(=O)c(-c3ccccc3)cc2c1 |  |  | > 352 | Not Active |  | 
7 | COc1ccc(-c2cc3cc(C)ccc3oc2=O)cc1 |  |  | > 7660 | Not Active |  | 
8 | Cc1ccc(-c2cc3cc(O)ccc3oc2=O)cc1 |  | 7.17 | 372 |  | 4.60 | 
9 | Cc1ccc(-c2cc3cc(OC4CCCC4)ccc3oc2=O)cc1 |  | 4.84 | > 6.9 | Not Active |  | 
10 | Cc1ccc2oc(=O)c(-c3ccc(O)cc3)cc2c1 |  |  |  | Not Active |  | 
11 | Cc1ccc2oc(=O)c(-c3cccc(O)c3)cc2c1 |  | 6.19 | 54 |  | 4.46 | 

The remaining lines, values ahead:

Row | inhibition at 100 µM [1] | pIC50 [2] | Ratio IC50 (Homo sapiens) | inhibition (INH) [1] | pIC50 [3] | inhibition (INH) [4] | SMILES
12 | 40% | 7.82 | > 6670 |  |  |  | Cc1cccc(-c2cc3cc(C)ccc3oc2=O)c1
13 |  | 5.26 | > 18 | Not Active |  |  | CC(=O)COc1ccc2oc(=O)c(-c3ccc(C)cc3)cc2c1
14 | 40% | 6.74 | > 555 |  |  |  | CC(=O)COc1cccc(-c2cc3cc(C)ccc3oc2=O)c1
15 |  |  | > 125000 | Not Active |  |  | COc1cccc(-c2cc3cc(C)ccc3oc2=O)c1
16 |  | 8.49 | > 31200 | Not Active |  |  | COc1cc(-c2cc3cc(C)ccc3oc2=O)ccc1Br
17 |  | 8.82 | > 6790 | Not Active |  |  | COc1ccc2oc(=O)c(-c3ccc(C)cc3)cc2c1
18 |  | 4.27 | > 1.9 | Not Active |  |  | COc1cc(OC)c(Br)c(-c2cc3cc(C)ccc3oc2=O)c1
19 |  | 9.13 | > 136000 | Not Active |  |  | COc1ccc(-c2cc3cc(C)ccc3oc2=O)cc1Br
20 |  |  |  | Not Active |  | Not Active | COc1ccccc1-c1cc2cc(C)ccc2oc1=O
21 |  |  |  | Not Active |  | Not Active | COc1cc(-c2cc3cc(C)ccc3oc2=O)c(Br)c(OC)c1OC
22 |  |  | > 623 | Not Active |  |  | COc1cc(-c2cc3cc(C)ccc3oc2=O)cc(OC)c1OC

Source: ChEMBL document CHEMBL1833810, “Synthesis and study of a series of 3-arylcoumarins as potent and selective monoamine oxidase B inhibitors” (J Med Chem, 2011)
